ASAP1 inh – inhibitors of human ASAP1 ArfGAP activity. Q9ULH1. ASAP1-stimulated ARF1 GTP hydrolysis, GDP FP detection. inhibition, % at 16.5 µM. hit rate 0.19% among 360,000. AID 624377; in the data active means inhibition above about 25%;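 further: 0% = vehicle with enzyme and substrate and 100% = no enzyme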
Target sequence (Q9ULH1 325-724 limits assumed): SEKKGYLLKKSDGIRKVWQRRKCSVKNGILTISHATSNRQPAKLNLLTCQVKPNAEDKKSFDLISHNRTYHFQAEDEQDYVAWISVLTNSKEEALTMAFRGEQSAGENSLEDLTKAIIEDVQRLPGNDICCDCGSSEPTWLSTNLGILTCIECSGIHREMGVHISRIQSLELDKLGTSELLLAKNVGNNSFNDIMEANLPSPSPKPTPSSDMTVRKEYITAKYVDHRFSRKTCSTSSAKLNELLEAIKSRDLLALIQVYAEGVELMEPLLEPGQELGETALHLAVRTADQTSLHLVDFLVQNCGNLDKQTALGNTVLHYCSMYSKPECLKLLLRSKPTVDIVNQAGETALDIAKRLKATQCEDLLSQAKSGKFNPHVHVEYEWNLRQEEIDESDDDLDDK
Granule exo inh – blocks lytic granule exocytosis; inhibition, % at 10 µM; hit rate 0.66% among 360,000; TALL-104 LAMP-1 surface exposure, flow cytometry; cells stimulated with thapsigargin and PMA; AID 651702;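 active means inhibition above about 55%, limit read from the data; inconclusive means no clear call, values can overlap the other calls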
ARFGAP1 inhibitor – inhibitors of rat ARFGAP1; AID 651572; Q62848; inhibition, % at 16.5 µM; Arfgap1-stimulated ARF1 GTP hydrolysis, GDP FP detection; hit rate 0.26% among 360,000;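 active means inhibition above a per-plate limit, mean inhibition of low control wells plus 3 SD, cut at about 25% in these data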;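 further: 0% = DMSO wells with enzyme and 100% = wells lacking Arfgap1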
Target sequence (Q62848 1-136 limits assumed): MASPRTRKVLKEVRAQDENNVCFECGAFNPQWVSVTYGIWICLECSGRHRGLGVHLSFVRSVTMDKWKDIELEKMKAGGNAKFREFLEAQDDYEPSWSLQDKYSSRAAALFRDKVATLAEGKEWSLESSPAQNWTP
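material = rat Arfgap1 catalytic domain, aa 1-136 | also added = human ARF1(Δ1-17)-GTP substrate | compound dosing = one concentration, 16.5 µM, DMSO 1.26% | times = GTP hydrolysis reaction 2 h at 25 °C | measured by = FP, GDP Alexa 633 tracer displaced from anti-GDP antibody, 620/688 nm | evaluation = percent inhibition of Arfgap1-stimulated GTP hydrolysis | replication = single well per compound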
CendR NRP1 mod – alters CendR peptide binding to human NRP-1; O14786; inhibition, % at 25 µM; hit rate 0.85% among 360,000; FAM-RPARPAR peptide binding to NRP-1, fluorescence polarization;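 active means inhibition or corrected inhibition above about 18%, plus a signal ratio from 0.5 to 1.5, limit read from the data, passing the limit was not always enough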
V-ATPase pHluor – alters yeast V-ATPase proton transport; hit rate 0.37% among 350,000; S. cerevisiae, pHLuorin cytosolic pH fluorescence; response, % at 10 µM; AID 504577; in the data active means response mostly above about 7.3%, no sharp cut-off; inactive means mostly below about 5.4%; further: actives read high
An asterisk follows results filed as active; u = inconclusive; x = no result given. The list is not random: actives were taken first. Their share in the collection is about 2.2%.

SMILES	ASAP1 inh	Granule exo inh	ARFGAP1 inhibitor	CendR NRP1 mod	V-ATPase pHluor
COC(=O)[C@]12C[C@H](CC(=O)N3CCC(c4ccccc4)CC3)C(=O)N(CCC3=CCCCC3)C1=C[C@H](COCc1ccccc1)O[C@@H]2C	-7	x	12	x	x
CC(OC(=O)c1cc(Br)ccc1O)C(=O)Nc1ccc(S(=O)(=O)N2CCCC2)cc1 (configuration not stated)	-7	7	8	25*	2
O=C(CCNS(=O)(=O)c1ccc(OC(F)(F)F)cc1)NC1CC1	2	-2	2	11	-1
CC(C)CCN(C)[C@H]1C[C@H]2c3[nH]c4ccccc4c3CCN2C[C@H]1[C@H](C)O	-11	x	-5	x	x
COCC(=O)Nc1ccc2c(c1)[C@@H]1C[C@H](CC(=O)OC)O[C@H](CO)[C@@H]1O2	5	-4	-3	1	1
O=S(=O)(Cc1ccccc1)Nc1ccc(Br)cn1	-3	15	-2	10	-3
CC(C)c1ccc(S(=O)(=O)/N=C2/C=C(Sc3ncn[nH]3)C(=O)c3ccccc32)cc1	x	98*	x	-6	2
CCC(=O)c1ccc(OCC(=O)N2CCN(c3ncccn3)CC2)cc1	-5	3	-7	-3	3
O=C(Nc1ccc(C(=O)NCCCN2CCN(c3ccc(F)cc3)CC2)cc1)C1=CSCCO1	10	25	-4	1	-7
Cc1ccc(C(=O)Nc2nnc([C@H]3C[C@H](O)[C@@H](CO)O3)s2)cc1	8	12	6	30*	x
CC(C(=O)NN=C(c1ccccc1)c1ccccc1)N1CCOCC1 (configuration not stated)	1	-8	6	26*	0
CCOc1ccc(NC(=O)Cn2cncc2-c2ccc([N+](=O)[O-])cc2)cc1	21	1	11	2	-1
CN(C)CCNC(=O)COc1ccc(Cl)cc1Cl	-9	-5	-8	-7	2
CCN(CC)c1ncnc2c1cnn2Cc1ccc(C)cc1	-6	-9	-2	-4	1
COc1cc(-n2c(C)cc(O)cc2=O)ccc1Cl	4	x	1	x	x
CCC(=O)Nc1cc(OC)c(NC(=S)Nc2ccccc2CC)cc1OC	1	-6	-10	2	1
CC(=O)N/N=C/c1cc(C(C)(C)C)cc(/C=N/NC(C)=O)c1O	2	8	-2	35*	-3
Cc1cccc(C(=O)Nc2ccc(C(=O)/C=C/c3cccnc3)cc2)c1	5	14	8	2	2
CC(=O)Nc1ccc(NC(=O)C2CC(=O)N(c3ccc(Cl)cc3)C2)cc1 (configuration not stated)	-5	-7	4	28*	0
O=[N+]([O-])c1ccc(COc2cccc(CN3CCOCC3)c2)cc1	-8	-3	4	-11	3
COc1ccc(C(C)=NNS(=O)(=O)c2ccc(C)cc2)cc1OC	-2	1	1	3	3
Cc1n[nH]c(C)c1S(=O)(=O)N1CCC(C(=O)O)CC1	-6	4	4	-1	-4
C#CCOCCOCCOCCNc1nc(N2CCN(C(=O)CCCCCCCCCCNC(=O)Cn3cc(CCCCCN)nn3)CC2)nc(N2CCN(C(=O)CCCCCCCCCCNC(=O)[C@@H](CCC(=O)O)n3cc(CCCCCN)nn3)CC2)n1	x	-4	x	21*	0
CCOC(=O)c1ccc(N2C(=O)C=CC2=O)cc1	x	105*	x	-2	3
O=C(CSc1ccc(-c2ccccn2)nn1)c1ccc([N+](=O)[O-])cc1	12	-2	7	-6	4
SMILES	ASAP1 inh	Granule exo inh	ARFGAP1 inhibitor	CendR NRP1 mod	V-ATPase pHluor
CCc1cccc(NC(=O)CCc2c(C)nn(-c3ccc(N4CCOCC4)nn3)c2C)c1	4	-8	11	32*	7
Cc1cc(C)n(C(C)CC(=O)Nc2ccc3c(c2)OCCO3)n1 (configuration not stated)	7	-4	7	9	-1
CCN(CC)S(=O)(=O)c1cccc(C(=O)NC(Cc2c[nH]c3ccccc23)c2nnc3n2CCCCC3)c1 (configuration not stated)	0	-6	6	26*	-4
CCCCOc1ccc(/C=C2/Sc3ccccc3C2=O)cc1	-2	5	6	35*	6
O=C(NC1(C(F)(F)F)NC(=O)N(Cc2ccccc2)C1=O)c1cccnc1 (configuration not stated)	4	-3	-9	41*	5
CCC(C)(C)NC(=O)C(c1ccco1)N(C(=O)c1csnn1)c1cccc(F)c1 (configuration not stated)	-5	2	-4	34*	1
O=C(COC(=O)c1ccccn1)c1ccc([N+](=O)[O-])cc1	9	1	-2	22*	0
COc1ccc2nc(C)c3cc(C)oc3c2c1	3	1	-3	-8	-3
NC(N)=NCCC[C@H](NC(=O)OCc1ccccc1)C(=O)O	-7	4	-5	27*	1
O=C(O)Cc1ccc(NC(=O)c2ccc3c(c2)C(=O)N(Cc2ccccc2)C3=O)cc1	0	16	-4	-3	1
Cc1ccc(/C=C2/C(=O)N(c3ccccc3)C(=S)N2C)o1	-12	83*	-3	-7	1
COc1ccc(/C=N/Nc2cc(C)nc3c(C)cccc23)cc1	22	45	14	-2	0
C#CCOCCOCCOCCNc1nc(N2CCN(C(=O)CCCCCCCCCCNC(=O)Cn3cc(CCCCCN)nn3)CC2)nc(N2CCN(C(=O)CCCCCCCCCCNC(=O)Cn3cc(CCCCCN)nn3)CC2)n1	x	-1	x	18*	3
C=C(C)C(O)Cc1c(OC)ccc(C(=O)/C=C/c2ccc(O)cc2)c1O (configuration not stated)	6	2	15	-19	4
CCOC1=C2CN(S(=O)(=O)c3ccc(C)cc3)[C@H](c3ccccc3)C[C@@H]2N(S(=O)(=O)c2ccccc2C)[C@H](c2ccccc2)C1	-9	-1	5	-52	x
COc1ccc(OC)c(NC(=O)c2sc3nc(Cc4ccccc4)cc(C(F)(F)F)c3c2N)c1	-5	-3	-3	24*	-2
O=C1C(=O)N(CCCc2ccccc2)c2ccccc21	x	76*	x	10	1
Cc1c(NC(=O)Cn2nc(C(F)(F)F)c3c2CCCC3)c(=O)n(-c2ccccc2)n1C	1	1	10	23*	3
COc1ccc(NCc2nnc(SCC(=O)NCc3ccccc3)n2-c2ccccc2OC)cc1	9	20	13	29*	1
CC1(c2ccc3noc(-c4ccc(F)cc4)c3c2)OCCO1	4	-1	3	27*	-1
CCN(CC(=O)NCc1cccs1)C(=O)CCOc1ccccc1C	-8	4	-6	8	0
COc1ccc(NC(=O)c2cccc(F)c2)cc1Cl	1	0	5	-7	-1
O=C(NCc1ccccc1)NC1(C(=O)N2CCN(c3ncccn3)CC2)CCCCC1	1	0	-5	-1	-2
COc1cc(CCC(N)c2cccc(O)c2)cc(OC)c1OC (configuration not stated)	1	-2	-7	26*	-3

Source: PubChem
